Experimental data published in ChEMBL document CHEMBL3352356, “N-tetradecylcarbamyl lipopeptides as novel agonists for Toll-like receptor 2” (J Med Chem, 2014).
Calls of active or inactive are those of the source. The rule behind the calls is not given here.

Assays:
D1 = assay: Immunostimulatory activity in C57BL/6 (H-2b) mouse D1 cells assessed as increase in IL-12p40 secretion at 30 pM to 30 nM after 24 hrs by ELISA/DC maturation assay; assay type: functional, cell-based
Outline: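 Cells were D1, a growth factor-dependent immature spleen-derived dendritic cell line from C57BL/6 (H-2b) mice. Compounds were titrated at 4 concentrations in complete IMDM, with about 40.000 cells per well. After 24 hours at 37°C, supernatant IL-12p40 was measured by ELISA. Assays were run in triplicate, with standard deviation shown.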

[1] = target: Toll-like receptor 2 (Homo sapiens) (UniProt O60603); assay: Activation of human TLR2 expressed in HEK293 cells assessed as IL-8 secretion after 48 hrs by ELISA
Sequence of Toll-like receptor 2 (Homo sapiens) (O60603 whole entry): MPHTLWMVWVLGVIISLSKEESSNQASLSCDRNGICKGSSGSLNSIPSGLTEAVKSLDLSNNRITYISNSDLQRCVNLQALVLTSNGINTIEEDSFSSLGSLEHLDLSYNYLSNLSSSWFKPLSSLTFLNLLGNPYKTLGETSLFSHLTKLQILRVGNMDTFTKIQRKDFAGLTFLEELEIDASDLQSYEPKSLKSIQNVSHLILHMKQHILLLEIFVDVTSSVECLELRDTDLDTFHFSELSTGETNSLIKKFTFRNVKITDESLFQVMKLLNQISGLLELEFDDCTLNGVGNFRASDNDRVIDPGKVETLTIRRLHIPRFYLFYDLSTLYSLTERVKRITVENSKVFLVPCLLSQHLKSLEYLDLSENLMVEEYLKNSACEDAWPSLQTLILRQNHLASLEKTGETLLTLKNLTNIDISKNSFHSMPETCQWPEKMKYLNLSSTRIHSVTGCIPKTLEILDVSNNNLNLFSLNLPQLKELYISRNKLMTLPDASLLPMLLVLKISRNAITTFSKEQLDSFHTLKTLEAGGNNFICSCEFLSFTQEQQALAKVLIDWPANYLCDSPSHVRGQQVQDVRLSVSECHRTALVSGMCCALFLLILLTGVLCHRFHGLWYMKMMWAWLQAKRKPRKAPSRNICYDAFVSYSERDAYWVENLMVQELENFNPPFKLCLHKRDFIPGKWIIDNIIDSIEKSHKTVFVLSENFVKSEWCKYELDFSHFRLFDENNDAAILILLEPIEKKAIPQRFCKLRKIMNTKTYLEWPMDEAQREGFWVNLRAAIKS

[2] = target: Toll-like receptor 2 (Homo sapiens) (UniProt O60603); assay: Activation of human TLR2 expressed in HEK293 cells assessed as IL-8 secretion at 30 to 300 nM after 48 hrs by ELISA

| SMILES | Activity [1] | Activity [2] | Activity (D1) |
| --- | --- | --- | --- |
| CCCCCCCCCCCCCCCC(=O)OCC(CSC[C@H](NC(=O)NCCCCCCCCCCCCCC)C(=O)NCC(=O)N[C@@H](CCCCN)C(=O)N[C@@H](CCCCN)C(=O)N[C@@H](CCCCN)C(=O)N[C@@H](CCCCN)C(N)=O)OC(=O)CCCCCCCCCCCCCCC (mixture of isomers) | Dose-dependent effect |  |  |
| CCCCCCCCCCCCCCCC(=O)OCC(CSC[C@H](NC(=O)NCCCCCCCCCCCCCC)C(=O)NCCC(=O)N[C@@H](CCCCN)C(=O)N[C@@H](CCCCN)C(=O)N[C@@H](CCCCN)C(=O)N[C@@H](CCCCN)C(N)=O)OC(=O)CCCCCCCCCCCCCCC (mixture of isomers) | Dose-dependent effect |  | inactive |
| CCCCCCCCCCCCCCCC(=O)OCC(CSC[C@H](NC(=O)NCCCCCCCCCCCCCC)C(=O)NC[C@H](CCCCN)C(=O)N[C@@H](CCCCN)C(=O)N[C@@H](CCCCN)C(=O)N[C@@H](CCCCN)C(=O)N[C@@H](CCCCN)C(N)=O)OC(=O)CCCCCCCCCCCCCCC (mixture of isomers) |  | inactive | inactive |
| CCCCCCCCCCCCCCCC(=O)OCC(CSC[C@H](NC(=O)NCCCCCCCCCCCCCC)C(=O)N[C@@H](CC(N)=O)C(=O)N[C@@H](CCCCN)C(=O)N[C@@H](CCCCN)C(=O)N[C@@H](CCCCN)C(=O)N[C@@H](CCCCN)C(N)=O)OC(=O)CCCCCCCCCCCCCCC (mixture of isomers) | Dose-dependent effect |  | Active |
| CCCCCCCCCCCCCCCC(=O)OCC(CSC[C@H](NC(=O)NCCCCCCCCCCCCCC)C(=O)N[C@@H](CCCC)C(=O)N[C@@H](CCCCN)C(=O)N[C@@H](CCCCN)C(=O)N[C@@H](CCCCN)C(=O)N[C@@H](CCCCN)C(N)=O)OC(=O)CCCCCCCCCCCCCCC (mixture of isomers) | Dose-dependent effect |  | Active |
| CCCCCCCCCCCCCCCC(=O)OCC(CSC[C@H](NC(=O)NCCCCCCCCCCCCCC)C(=O)N[C@@H](Cc1ccc2ccccc2c1)C(=O)N[C@@H](CCCCN)C(=O)N[C@@H](CCCCN)C(=O)N[C@@H](CCCCN)C(=O)N[C@@H](CCCCN)C(N)=O)OC(=O)CCCCCCCCCCCCCCC (mixture of isomers) |  | inactive | inactive |
| CCCCCCCCCCCCCCCC(=O)OCC(CSC[C@H](NC(=O)NCCCCCCCCCCCCCC)C(=O)N[C@@H](Cc1ccccc1)C(=O)N[C@@H](CCCCN)C(=O)N[C@@H](CCCCN)C(=O)N[C@@H](CCCCN)C(=O)N[C@@H](CCCCN)C(N)=O)OC(=O)CCCCCCCCCCCCCCC (mixture of isomers) | Dose-dependent effect |  | inactive |
| CCCCCCCCCCCCCCCC(=O)OCC(CSC[C@H](NC(=O)NCCCCCCCCCCCCCC)C(=O)N[C@@H](Cc1cccs1)C(=O)N[C@@H](CCCCN)C(=O)N[C@@H](CCCCN)C(=O)N[C@@H](CCCCN)C(=O)N[C@@H](CCCCN)C(N)=O)OC(=O)CCCCCCCCCCCCCCC (mixture of isomers) | Dose-dependent effect |  | inactive |
| CCCCCCCCCCCCCCCC(=O)OCC(CSC[C@H](NC(=O)NCCCCCCCCCCCCCC)C(=O)N[C@H](C(=O)N[C@@H](CCCCN)C(=O)N[C@@H](CCCCN)C(=O)N[C@@H](CCCCN)C(=O)N[C@@H](CCCCN)C(N)=O)c1cccs1)OC(=O)CCCCCCCCCCCCCCC (mixture of isomers) | Dose-dependent effect |  |  |

Further lines, with some results ahead:

| Activity [1] | Activity [2] | SMILES | Activity (D1) |
| --- | --- | --- | --- |
| Dose-dependent effect |  | C#CC[C@H](NC(=O)[C@H](CSCC(COC(=O)CCCCCCCCCCCCCCC)OC(=O)CCCCCCCCCCCCCCC)NC(=O)NCCCCCCCCCCCCCC)C(=O)N[C@@H](CCCCN)C(=O)N[C@@H](CCCCN)C(=O)N[C@@H](CCCCN)C(=O)N[C@@H](CCCCN)C(N)=O (mixture of isomers) | Active |
|  | inactive | C=CC[C@@H](NC(=O)[C@H](CSCC(COC(=O)CCCCCCCCCCCCCCC)OC(=O)CCCCCCCCCCCCCCC)NC(=O)NCCCCCCCCCCCCCC)C(=O)N[C@@H](CCCCN)C(=O)N[C@@H](CCCCN)C(=O)N[C@@H](CCCCN)C(=O)N[C@@H](CCCCN)C(N)=O (mixture of isomers) |  |
| Dose-dependent effect |  | C=CC[C@H](NC(=O)[C@H](CSCC(COC(=O)CCCCCCCCCCCCCCC)OC(=O)CCCCCCCCCCCCCCC)NC(=O)NCCCCCCCCCCCCCC)C(=O)N[C@@H](CCCCN)C(=O)N[C@@H](CCCCN)C(=O)N[C@@H](CCCCN)C(=O)N[C@@H](CCCCN)C(N)=O (mixture of isomers) | Active |
| Dose-dependent effect |  | CCCCCCCCCCCCCCCC(=O)OCC(CSC[C@H](NC(=O)NCCCCCCCCCCCCCC)C(=O)N[C@@H](C)C(=O)N[C@@H](CCCCN)C(=O)N[C@@H](CCCCN)C(=O)N[C@@H](CCCCN)C(=O)N[C@@H](CCCCN)C(N)=O)OC(=O)CCCCCCCCCCCCCCC (mixture of isomers) |  |
| Dose-dependent effect |  | CCCCCCCCCCCCCCCC(=O)OCC(CSC[C@H](NC(=O)NCCCCCCCCCCCCCC)C(=O)N[C@@H](CC#N)C(=O)N[C@@H](CCCCN)C(=O)N[C@@H](CCCCN)C(=O)N[C@@H](CCCCN)C(=O)N[C@@H](CCCCN)C(N)=O)OC(=O)CCCCCCCCCCCCCCC (mixture of isomers) | Active |
| Dose-dependent effect |  | CCCCCCCCCCCCCCCC(=O)OCC(CSC[C@H](NC(=O)NCCCCCCCCCCCCCC)C(=O)N[C@@H](CC)C(=O)N[C@@H](CCCCN)C(=O)N[C@@H](CCCCN)C(=O)N[C@@H](CCCCN)C(=O)N[C@@H](CCCCN)C(N)=O)OC(=O)CCCCCCCCCCCCCCC (mixture of isomers) | Active |
| Dose-dependent effect |  | CCCCCCCCCCCCCCCC(=O)OCC(CSC[C@H](NC(=O)NCCCCCCCCCCCCCC)C(=O)N[C@@H](CCC)C(=O)N[C@@H](CCCCN)C(=O)N[C@@H](CCCCN)C(=O)N[C@@H](CCCCN)C(=O)N[C@@H](CCCCN)C(N)=O)OC(=O)CCCCCCCCCCCCCCC (mixture of isomers) | Active |
| Dose-dependent effect |  | CCCCCCCCCCCCCCCC(=O)OCC(CSC[C@H](NC(=O)NCCCCCCCCCCCCCC)C(=O)N[C@@H](CCN)C(=O)N[C@@H](CCCCN)C(=O)N[C@@H](CCCCN)C(=O)N[C@@H](CCCCN)C(=O)N[C@@H](CCCCN)C(N)=O)OC(=O)CCCCCCCCCCCCCCC (mixture of isomers) | Active |
| Dose-dependent effect |  | CCCCCCCCCCCCCCCC(=O)OCC(CSC[C@H](NC(=O)NCCCCCCCCCCCCCC)C(=O)N[C@@H](CN)C(=O)N[C@@H](CCCCN)C(=O)N[C@@H](CCCCN)C(=O)N[C@@H](CCCCN)C(=O)N[C@@H](CCCCN)C(N)=O)OC(=O)CCCCCCCCCCCCCCC (mixture of isomers) | inactive |
| Dose-dependent effect |  | CCCCCCCCCCCCCCCC(=O)OCC(CSC[C@H](NC(=O)NCCCCCCCCCCCCCC)C(=O)N[C@@H](CO)C(=O)N[C@@H](CCCCN)C(=O)N[C@@H](CCCCN)C(=O)N[C@@H](CCCCN)C(=O)N[C@@H](CCCCN)C(N)=O)OC(=O)CCCCCCCCCCCCCCC (mixture of isomers) | Active |
|  | inactive | CCCCCCCCCCCCCCCC(=O)OCC(CSC[C@H](NC(=O)NCCCCCCCCCCCCCC)C(=O)N[C@@H](CS)C(=O)N[C@@H](CCCCN)C(=O)N[C@@H](CCCCN)C(=O)N[C@@H](CCCCN)C(=O)N[C@@H](CCCCN)C(N)=O)OC(=O)CCCCCCCCCCCCCCC (mixture of isomers) | inactive |
| Dose-dependent effect |  | CCCCCCCCCCCCCCCC(=O)OCC(CSC[C@H](NC(=O)NCCCCCCCCCCCCCC)C(=O)N[C@H](C(=O)N[C@@H](CCCCN)C(=O)N[C@@H](CCCCN)C(=O)N[C@@H](CCCCN)C(=O)N[C@@H](CCCCN)C(N)=O)C(C)(C)S)OC(=O)CCCCCCCCCCCCCCC (mixture of isomers) | inactive |
|  | inactive | CCCCCCCCCCCCCCCC(=O)OCC(CSC[C@H](NC(=O)NCCCCCCCCCCCCCC)C(=O)N[C@H](CS)C(=O)N[C@@H](CCCCN)C(=O)N[C@@H](CCCCN)C(=O)N[C@@H](CCCCN)C(=O)N[C@@H](CCCCN)C(N)=O)OC(=O)CCCCCCCCCCCCCCC (mixture of isomers) | inactive |
